According to ChEMBL document CHEMBL1139465, “Synthesis, molecular modeling studies, and selective inhibitory activity against monoamine oxidase of 1-thiocarbamoyl-3,5-diaryl-4,5-dihydro-(1H)- pyrazole derivatives” (J Med Chem, 2005):

Experiments:
[1] = biological target: T1, Amine oxidase [flavin-containing] A (Bos taurus, UniProt P21398); experiment: Inhibition of bovine brain mitochondria MAOA
T1 sequence (P21398 whole entry): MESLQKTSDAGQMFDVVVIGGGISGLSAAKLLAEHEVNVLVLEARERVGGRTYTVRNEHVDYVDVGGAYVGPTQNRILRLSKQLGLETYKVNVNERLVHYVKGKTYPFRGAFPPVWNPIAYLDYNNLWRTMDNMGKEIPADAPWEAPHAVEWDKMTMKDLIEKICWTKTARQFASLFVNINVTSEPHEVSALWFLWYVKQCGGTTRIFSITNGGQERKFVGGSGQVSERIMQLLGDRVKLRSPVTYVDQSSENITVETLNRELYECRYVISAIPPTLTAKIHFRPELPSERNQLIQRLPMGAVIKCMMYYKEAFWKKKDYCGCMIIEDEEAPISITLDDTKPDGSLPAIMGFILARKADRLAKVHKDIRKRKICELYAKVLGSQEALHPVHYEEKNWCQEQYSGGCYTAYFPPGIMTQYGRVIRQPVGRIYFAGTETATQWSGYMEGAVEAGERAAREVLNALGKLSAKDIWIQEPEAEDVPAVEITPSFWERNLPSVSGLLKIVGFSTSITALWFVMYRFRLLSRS
How it was run: (§1)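 Beef brain mitochondria isolated per Basford, 6 mg/mL, in 0.25 M potassium phosphate pH 7.4. Preincubation 30 min at 38 °C with 0.5 µM L-deprenyl (MAO-A) or 0.05 µM clorgyline (MAO-B). Inhibitor in DMSO, […]. Kynuramine at four final levels, 5 µM–0.1 mM, 30 min at 38 °C. Perchloric acid stop, fluorimetric read. Ki from Dixon plots; ≥3 experiments in duplicate.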

[2] = biological target: T2, Amine oxidase [flavin-containing] B (Bos taurus, UniProt P56560); experiment: Inhibition of bovine brain mitochondria MAOB; how it was run: as §1
T2 sequence (P56560 whole entry): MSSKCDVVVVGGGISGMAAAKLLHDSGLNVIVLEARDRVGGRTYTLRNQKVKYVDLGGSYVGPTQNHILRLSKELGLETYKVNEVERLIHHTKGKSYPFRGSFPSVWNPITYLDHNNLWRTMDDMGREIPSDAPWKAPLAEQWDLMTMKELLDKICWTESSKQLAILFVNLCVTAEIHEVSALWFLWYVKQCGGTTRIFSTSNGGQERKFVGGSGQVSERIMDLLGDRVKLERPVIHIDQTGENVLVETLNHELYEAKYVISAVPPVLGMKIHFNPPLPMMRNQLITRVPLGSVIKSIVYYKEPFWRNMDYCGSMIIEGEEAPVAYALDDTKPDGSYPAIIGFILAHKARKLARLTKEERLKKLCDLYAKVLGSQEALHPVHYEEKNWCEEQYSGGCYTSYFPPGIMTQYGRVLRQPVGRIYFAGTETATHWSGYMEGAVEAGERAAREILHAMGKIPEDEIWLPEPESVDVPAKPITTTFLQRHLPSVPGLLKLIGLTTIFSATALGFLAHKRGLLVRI

Bos taurus [3] = organism: Bos taurus; experiment: Selectivity index, ratio of Ki for MAOB to Ki for MAOA in bovine brain mitochondria
How it was run: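 SI computed as Ki(MAO-B)/Ki(MAO-A). Both Ki values are from the fluorimetric kynuramine assay on bovine brain mitochondria, with isoforms isolated by L-deprenyl or clorgyline preincubation. Ki from Dixon plots; means of at least three experiments.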

Bos taurus [4] = organism: Bos taurus; experiment: Selectivity index, ratio of Ki for MAOA to Ki for MAOB in bovine brain mitochondria

| Ki [1] [nM] | Ki [2] [nM] | Ratio Ki (Bos taurus [3]) | Ratio Ki (Bos taurus [4]) | Structure (SMILES) |
| --- | --- | --- | --- | --- |
| 4 | 170 | 42.5 | 0.02 | Cc1ccc(C2=NN(C(N)=S)C(c3ccco3)C2)cc1 (stereo unspecified) |
| 8 | 370 | 46.2 | 0.021 | NC(=S)N1N=C(c2ccc(F)cc2)CC1c1ccco1 (stereo unspecified) |
| 12 | 1400 | 116 | 0.008 | NC(=S)N1N=C(c2ccc(F)cc2)C[C@@H]1c1ccc(Cl)cc1 |
| 41 | 6 | 0.14 | 6.8 | NC(=S)N1N=C(c2cccs2)CC1c1ccc(Cl)cc1 (stereo unspecified) |
| 6 | 10 | 1.6 | 0.6 | Cc1ccc(C2=NN(C(N)=S)C(c3ccc(C)cc3)C2)cc1 (stereo unspecified) |
| 50 | 20 | 0.4 | 2.5 | NC(=S)N1N=C(c2cccs2)CC1c1ccco1 (stereo unspecified) |
| 13 | 2.7 | 0.2 | 4.8 | Cc1ccc(C2=NN(C(N)=S)[C@@H](c3ccc(Cl)cc3)C2)cc1 |
| 5 | 2400 | 480 | 0.002 | NC(=S)N1N=C(c2ccc(F)cc2)C[C@H]1c1ccc(Cl)cc1 |
| 7 | 50 | 7.1 | 0.14 | Cc1ccc(C2CC(c3ccc(F)cc3)=NN2C(N)=S)cc1 (stereo unspecified) |
| 50 | 1 | 0.02 | 50 | Cc1ccc(C2=NN(C(N)=S)[C@H](c3ccc(Cl)cc3)C2)cc1 |
| 6 | 1000 | 166 | 0.006 | NC(=S)N1N=C(c2ccc(F)cc2)CC1c1ccc(Cl)cc1 (stereo unspecified) |
| 50 | 10 | 0.2 | 5 | Cc1ccc(C2CC(c3cccs3)=NN2C(N)=S)cc1 (stereo unspecified) |
| 31 | 1.5 | 0.05 | 20.7 | Cc1ccc(C2=NN(C(N)=S)C(c3ccc(Cl)cc3)C2)cc1 (stereo unspecified) |
| 27 | 50 | 1.85 | 0.54 | NC(=S)N1N=C(c2cccs2)CC1c1cccs1 (stereo unspecified) |
